Positions count from the first letter of the chain named.
Legend:
Settings in all cases: stereoisomer not certain
[1] = target: T1, OR2W1 (Homo sapiens) (UniProt Q9Y3N9)
T1 sequence (whole entry): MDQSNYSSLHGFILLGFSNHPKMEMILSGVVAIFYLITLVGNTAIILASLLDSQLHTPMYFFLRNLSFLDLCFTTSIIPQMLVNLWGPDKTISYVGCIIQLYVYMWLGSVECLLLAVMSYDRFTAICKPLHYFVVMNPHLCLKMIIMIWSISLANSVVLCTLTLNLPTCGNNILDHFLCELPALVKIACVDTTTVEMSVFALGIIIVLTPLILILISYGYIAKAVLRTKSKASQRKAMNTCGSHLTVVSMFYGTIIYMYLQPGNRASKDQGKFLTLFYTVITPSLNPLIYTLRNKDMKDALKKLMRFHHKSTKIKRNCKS
Summary of the method: (§1)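 Values were gathered from published papers (main text and supplementary material), with extra details requested from the original authors when needed, and checked for typos and inconsistencies. Each receptor–molecule pair is called responsive (active) if the original authors judged the measured signal statistically different from baseline, and non-responsive (inactive) otherwise. Assay methods varied by source, often transient mammalian cell-line luciferase assays. Recorded details include cell line, G-protein, co-transfected protein and tags.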

[2] = target: T2, OR2T7 (Homo sapiens) (UniProt P0C7T2)
T2 sequence (whole entry): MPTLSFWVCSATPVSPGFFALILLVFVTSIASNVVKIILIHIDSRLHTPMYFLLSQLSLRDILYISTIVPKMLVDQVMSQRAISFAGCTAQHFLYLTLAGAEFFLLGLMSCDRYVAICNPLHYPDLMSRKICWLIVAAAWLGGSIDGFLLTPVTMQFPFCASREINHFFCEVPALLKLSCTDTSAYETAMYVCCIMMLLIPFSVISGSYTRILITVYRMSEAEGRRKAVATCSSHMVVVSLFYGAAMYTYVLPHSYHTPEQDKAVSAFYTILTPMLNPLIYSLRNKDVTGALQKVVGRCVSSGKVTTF
Summary of the method: as §1

[3] = target: T3, OR2T8 (Homo sapiens) (UniProt A6NH00)
T3 sequence (whole entry): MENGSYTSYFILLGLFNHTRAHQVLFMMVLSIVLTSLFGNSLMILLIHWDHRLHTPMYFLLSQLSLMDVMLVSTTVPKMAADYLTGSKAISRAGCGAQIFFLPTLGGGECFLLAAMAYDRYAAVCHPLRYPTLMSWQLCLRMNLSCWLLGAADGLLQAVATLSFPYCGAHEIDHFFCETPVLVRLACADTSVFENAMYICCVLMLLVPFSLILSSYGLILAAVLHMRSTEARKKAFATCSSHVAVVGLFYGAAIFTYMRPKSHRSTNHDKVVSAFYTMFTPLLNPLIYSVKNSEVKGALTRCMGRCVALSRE
Summary of the method: as §1

[4] = target: T4, OR2V1 (Homo sapiens) (UniProt Q8NHB1)
T4 sequence (whole entry): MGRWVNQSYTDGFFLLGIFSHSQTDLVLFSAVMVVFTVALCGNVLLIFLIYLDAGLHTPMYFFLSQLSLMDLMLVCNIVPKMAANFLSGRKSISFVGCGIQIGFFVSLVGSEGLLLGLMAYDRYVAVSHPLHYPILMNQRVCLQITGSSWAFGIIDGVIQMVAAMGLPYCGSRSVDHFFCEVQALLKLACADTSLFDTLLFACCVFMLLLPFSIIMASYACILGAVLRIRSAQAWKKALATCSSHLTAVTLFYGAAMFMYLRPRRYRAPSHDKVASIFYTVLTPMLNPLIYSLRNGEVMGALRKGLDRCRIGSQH
Summary of the method: as §1

[5] = target: T5, OR2V2 (Homo sapiens) (UniProt Q96R30)
T5 sequence (whole entry): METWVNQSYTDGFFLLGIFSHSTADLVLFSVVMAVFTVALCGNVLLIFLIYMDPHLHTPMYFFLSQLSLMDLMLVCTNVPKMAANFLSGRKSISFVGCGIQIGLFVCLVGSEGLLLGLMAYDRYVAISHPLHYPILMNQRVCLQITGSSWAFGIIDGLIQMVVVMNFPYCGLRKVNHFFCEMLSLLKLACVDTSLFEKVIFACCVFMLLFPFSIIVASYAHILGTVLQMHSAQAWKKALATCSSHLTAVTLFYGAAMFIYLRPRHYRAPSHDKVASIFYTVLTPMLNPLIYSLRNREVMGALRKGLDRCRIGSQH
Summary of the method: as §1

[6] = system: T6, OR2T6 C23G
T6 sequence (whole entry): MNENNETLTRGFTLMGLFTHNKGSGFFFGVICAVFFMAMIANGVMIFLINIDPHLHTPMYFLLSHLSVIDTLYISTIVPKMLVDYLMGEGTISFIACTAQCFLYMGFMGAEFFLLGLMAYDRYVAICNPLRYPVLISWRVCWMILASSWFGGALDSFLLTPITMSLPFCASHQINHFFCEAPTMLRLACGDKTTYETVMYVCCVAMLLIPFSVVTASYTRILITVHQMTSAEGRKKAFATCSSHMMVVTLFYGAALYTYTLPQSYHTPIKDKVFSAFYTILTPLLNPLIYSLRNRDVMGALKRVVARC
Summary of the method: as §1

[7] = system: T7, OR2T7
T7 sequence (whole entry): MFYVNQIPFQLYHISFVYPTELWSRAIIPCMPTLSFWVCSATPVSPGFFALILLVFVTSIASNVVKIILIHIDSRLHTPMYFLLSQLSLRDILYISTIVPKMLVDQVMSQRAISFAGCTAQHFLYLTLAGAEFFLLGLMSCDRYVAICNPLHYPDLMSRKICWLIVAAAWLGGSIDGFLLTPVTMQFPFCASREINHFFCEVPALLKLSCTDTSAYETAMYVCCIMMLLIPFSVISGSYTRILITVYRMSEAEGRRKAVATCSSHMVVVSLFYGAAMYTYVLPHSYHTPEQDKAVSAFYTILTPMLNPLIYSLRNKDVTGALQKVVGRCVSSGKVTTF
Summary of the method: as §1

[8] = system: T8, OR2W1 G96V
T8 sequence (whole entry): T1 sequence (whole entry) with G96V
Summary of the method: as §1

[9] = system: T9, OR2W1
T9 sequence (whole entry): T1 sequence (whole entry) with D296N
Summary of the method: as §1

[10] = system: T10, OR2W1; remark: listed apart in the source
T10 sequence (whole entry): T1 sequence (whole entry) with M81V
Summary of the method: as §1

Measured: odorant receptor agonist call

CC(=O)OCC=C(C)C
active: [1]

CC=CC(=O)C(C)CC (centres undefined)
inactive: [1]

CCCCCC1=C(C)CCC1=O
active: [1]

CCCCC(S)C(C)CO (centres undefined)
inactive: [2] | [3] | [4] | [5] | [1]

CCC(=O)C(C)=O
inactive: [1]

CC1=C(O)C(=O)OC1C (centres undefined)
not listed: [2] | [9] | [10]
inactive: all other assays above

CSSSC
active: [1]

CC(=O)CC(=O)CC(C)C
active: [1]

CCCC(S)CCOC(C)=O (centres undefined)
active: [1] | [8] | [9] | [10]
not listed: [2]
inactive: all other assays above

CCCCCC(=O)C(C)C(C)=O (centres undefined)
active: [9] | [10]
inactive: [2] | [3] | [4] | [5] | [1]

CCCCCC1CCCC(=O)O1 (centres undefined)
inactive: [1]

COc1nccnc1CC(C)C
inactive: [1]

C=Cc1ccc(O)c(OC)c1
inactive: [1]

CCCCCC(=O)CC
active: [1]

CC1=NC(C)C(C)S1 (centres undefined)
not listed: [2] | [9] | [10]
inactive: all other assays above

CCCCCCCCS
active: [1]

O=C(c1ccccc1)c1ccccc1
active: [1]

CCC1OC(=O)C(O)=C1C (centres undefined)
not listed: [2] | [9] | [10]
inactive: all other assays above

CCC(S)C(C)CO (centres undefined)
inactive: [2] | [3] | [4] | [5] | [1]

CC1CCCCCCCCCCCCC(=O)C1 (centres undefined)
inactive: [2] | [3] | [4] | [5] | [1]

CCC1OC(C)=C(O)C1=O (centres undefined)
not listed: [2] | [9] | [10]
inactive: all other assays above

CC1=C(O)C(=O)C(C)O1 (centres undefined)
not listed: [2] | [9] | [10]
inactive: all other assays above

CC(CO)CS (centres undefined)
inactive: [2] | [3] | [4] | [5] | [1]

CCCCCCCCC(=O)O
active: [1]

CC(=O)C=CC1=C(C)CCCC1(C)C
inactive: [1]

CC(=O)c1c(C)c([N+](=O)[O-])c(C(C)(C)C)c([N+](=O)[O-])c1C
inactive: [2] | [3] | [4] | [5] | [1]

COC(=O)C(C)C
inactive: [1]

CCCCCCC=CCCC=O
not listed: [7] | [9] | [10]
inactive: all other assays above

Cc1ccc(O)cc1
inactive: [1]

CCCCCC(S)C(C)CO (centres undefined)
inactive: [2] | [3] | [4] | [5] | [1]
